Laboratory results: ChEMBL document CHEMBL5365541, “Designing peptide amphiphiles as novel antibacterials and antibiotic adjuvants against gram-negative bacteria” (Bioorg Med Chem, 2023)
Converted amounts (≈) assume the structure as drawn. The source made the active and inactive calls. The rule behind the calls is not given here. Starred links: 1 amine or outer side, 2 acyl side, 3 side chain; linkers in the order of their positions; H or OH if unused. Non-standard residues stand in square brackets, D forms with d. Residues, ends and D or L forms follow the SMILES beside them. X1 = CCCCCCCCCCCCCCCCN([C@@H](CCCCN)C(=O)[*:2])[*:1]; X2 = CCCCCCCCCCCCCCCCN([C@@H](C)C(=O)[*:2])[*:1]

Tests used:
[1] = Cytotoxicity against HEK293 cells assessed as cell viability up to 64 ug/ml incubated for 24 hrs by XTT assay relative to control; assay type: toxicity, cell-based; settings: human, up to 64 µg/mL, read-out: Activity
Summary of the method: (§1)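 HEK-293 cells, passages 3–8, seeded at 5×10^4 per well and preincubated 24 h at 37 °C, 5% CO2. Medium replaced with serially diluted PA, final 8–256 µg/mL, for 24 h, in triplicate. XTT reagent (0.5 mg/mL) added for 4 h at 37 °C, then absorbance read at 600 nm.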

Cell membrane [2] = assay: Induction of inner membrane permeability in Escherichia coli K12 by propidium iodide staining based spectrofluorometry; assay type: subcellular; settings: dose 4-64 µg/ml
Summary of the method: (§2)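 E. coli K12 grown in MHB to mid-log, washed twice in PBS, and diluted to 10^6 CFU/mL in 5 mM HEPES + glucose. Cells preincubated with […] at least 15 min at 37 °C. Then treated with agent at 1/8, 1× or 2× MIC, or with PA–vancomycin 1:1. Fluorescence read at ex 535 / em 615 nm. Polymyxin B as positive control; untreated cells as negative control.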

Cell membrane [3] = assay: Induction of inner membrane permeability in Escherichia coli K12 at FICI in presence of vancomycin by propidium iodide staining based spectrofluorometry; assay type: subcellular; settings: dose 4.0 µg/ml; summary of the method: as §2
Escherichia coli [4] = assay: Antibacterial activity against Escherichia coli K12 incubated for 20 to 24 hrs by broth microdilution method; assay type: functional; settings: time 20-24 hrs
Summary of the method: (§3)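 Broth microdilution: colonies suspended directly to 1.5×10^8 CFU/mL (0.5 McFarland), then diluted in Mueller–Hinton broth to ~10^5 CFU/mL final. PA stock 1 mg/mL in water, pH 7, serially diluted in MHB. Plates incubated 20–24 h at 37 °C. MIC = lowest concentration inhibiting growth, read as OD600 with optional 1% TTC staining. Triplicate.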

Escherichia coli [5] = assay: Ratio of MIC for Escherichia coli K12 at pH 5.5 to MIC for Escherichia coli K12 at pH 7.0
Staphylococcus aureus [6] = assay: Antibacterial activity against methicillin resistant Staphylococcus aureus JE2 assessed as fold increase in MIC after 21 days by broth microdilution method relative to MIC before 21 days; assay type: functional; settings: time 21 day
Cell membrane [7] = assay: Induction of inner membrane permeability in Escherichia coli K12 at 4 ug/mL by propidium iodide staining based spectrofluorometry; assay type: subcellular; settings: dose 4.0 µg/ml; summary of the method: as §2
Acinetobacter baumannii [8] = assay: Synergistic antibacterial activity against Acinetobacter baumannii assessed as fractional inhibitory concentration index incubated for 20 to 24 hrs in presence of vancomycin by checkerboard broth microdilution assay; assay type: functional; settings: time 20-24 hrs
Summary of the method: (§4)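 Checkerboard broth microdilution. E. coli K12 or A. baumannii clinical isolate grown to mid-log (OD ~0.8) and diluted to ~10^5 CFU/mL in MHB. Two-fold dilutions of rifampicin or vancomycin run across the plate against two-fold PA dilutions down it. Incubated 20–24 h at 37 °C, OD read at 470 nm. FICi calculated from the combination MICs.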

Escherichia coli [9] = assay: Synergistic antibacterial activity against Escherichia coli K12 incubated for 20 to 24 hrs in presence of vancomycin by checkerboard broth microdilution assay; assay type: functional; settings: time 20-24 hrs; summary of the method: as §4
Acinetobacter baumannii [10] = assay: Antibacterial activity against Acinetobacter baumannii incubated for 20 to 24 hrs by broth microdilution method; assay type: functional; settings: time 20-24 hrs; summary of the method: as §3
Escherichia coli [11] = assay: Synergistic antibacterial activity against Escherichia coli K12 assessed as fractional inhibitory concentration index incubated for 20 to 24 hrs in presence of vancomycin by checkerboard broth microdilution assay; assay type: functional; settings: time 20-24 hrs; summary of the method: as §4
HEK293 = assay: Cytotoxicity against HEK293 cells assessed as reduction in cell viability at 64 to 256 ug/ml incubated for 24 hrs by XTT assay; assay type: toxicity, cell-based; settings: human, hek293, 24 h, dose 64-256 µg/ml; summary of the method: as §1
Escherichia coli [12] = assay: Synergistic antibacterial activity against Escherichia coli K12 assessed as potentiation of vancomycin-induced antibacterial activity by measuring fold increase in vancomycin MIC incubated for 20 to 24 hrs by checkerboard broth microdilution assay relative to vancomycin alone; assay type: functional; settings: time 20-24 hrs; summary of the method: as §4
[13] = Retention time of the compound by RP-HPLC analysis; assay type: physicochemical
Summary of the method: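 Reverse-phase HPLC, linear gradient 0–100% acetonitrile in water with 0.1% TFA over 20 min; retention time recorded.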

Staphylococcus aureus [14] = assay: Antibacterial activity against methicillin-resistant Staphylococcus aureus JE2 incubated for 20 to 24 hrs by broth microdilution method; assay type: functional; settings: time 20-24 hrs
Summary of the method: (§5)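 Broth microdilution in MHB: direct colony suspension at 0.5 McFarland diluted to ~10^5 CFU/mL final; peptide stock 1 mg/mL in water at pH 7, serially diluted. Incubated 20-24 h at 37 °C; MIC taken as the lowest concentration inhibiting growth (OD 600 nm, 1% TTC stain); triplicate; vancomycin and gentamicin as positive controls.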

Escherichia coli [15] = assay: Synergistic antibacterial activity against Escherichia coli K12 assessed as potentiation of vancomycin-induced antibacterial activity by vancomycin MIC incubated for 20 to 24 hrs by checkerboard broth microdilution assay; assay type: functional; settings: time 20-24 hrs; summary of the method: as §4
[16] = Self assembly property of the compound assessed as formation of micelles at 1 mg/ml incubated overnight by transmission electron microscopy; assay type: physicochemical
Summary of the method: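 Samples were dissolved at 2 mM in water, pH 7, and left at room temperature overnight. Applied to copper grids for 5 min, blotted, and negatively stained with NanoVan for 30 s. Imaged by TEM at 120 kV.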

Staphylococcus aureus [17] = assay: Antibacterial activity against methicillin-resistant Staphylococcus aureus 13C incubated for 20 to 24 hrs by broth microdilution method; assay type: functional; settings: time 20-24 hrs; summary of the method: as §5
[18] = Self assembly property of the compound assessed as zeta potential at 250 ug/mL at pH 7 measured after 2 hrs; assay type: physicochemical; settings: pH 7, 2 h, dose 250 µg/ml
Summary of the method: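 Peptide self-assembled at 1 mg/mL, pH 7, annealed 2 h at 80 °C, and aged overnight. Diluted to 250 µg/mL in water; zeta potential measured at 25 °C.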

Cell membrane [19] = assay: Induction of inner membrane permeability in Escherichia coli K12 at 2 times FICI in presence of vancomycin by propidium iodide staining based spectrofluorometry; assay type: subcellular; settings: dose 2.0 µg/ml; summary of the method: as §2
Staphylococcus aureus [20] = assay: Antibacterial activity against methicillin resistant Staphylococcus aureus JE2 assessed as fold increase in MIC after 21 days in presence of vancomycin by broth microdilution method relative to MIC before 21 days; assay type: functional; settings: time 21 day
Staphylococcus aureus [21] = assay: Ratio of MIC for methicillin-resistant Staphylococcus aureus JE2 at pH 5.5 to MIC for methicillin-resistant Staphylococcus aureus JE2 at pH 7.0
[22] = Hemolytic activity in human red blood cells assessed as hemolysis at 8 ug/ml incubated for 60 min relative to control; assay type: toxicity, cell-based, Erythrocyte; settings: at 8 µg/mL, read-out: Activity
Summary of the method: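 Washed human RBCs at 0.25×10^8 cells/mL final in PBS, mixed with PA (stocks 16–1024 µg/mL, equal volume). Shaken 10 min, then incubated 60 min at 37 °C, 5% CO2. Cells pelleted at 1000 × g; supernatant hemoglobin read at OD405. 5% Triton X-100 taken as 100% hemolysis; water as negative control.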

Cell membrane [23] = assay: Induction of inner membrane permeability in Escherichia coli K12 assessed as shift in bacterial zeta potential at 80 ug/ml measured after 1 hr; assay type: subcellular; settings: dose 80.0 µg/ml
Escherichia coli [24] = assay: Synergistic antibacterial activity against Escherichia coli K12 assessed as potentiation of rifampicin-induced antibacterial activity by measuring fold increase in rifampicin MIC incubated for 20 to 24 hrs by checkerboard broth microdilution assay relative to rifampicin alone; assay type: functional; settings: time 20-24 hrs; summary of the method: as §4
Staphylococcus aureus [25] = assay: Antibacterial activity against methicillin resistant Staphylococcus aureus JE2 assessed as fold increase in MIC after 5 days by broth microdilution method relative to MIC before 5 days; assay type: functional; settings: time 5 day
Cell membrane [26] = assay: Induction of inner membrane permeability in Escherichia coli K12 at 8 to 16 ug/mL by propidium iodide staining based spectrofluorometry; assay type: subcellular; settings: dose 8-16 µg/ml; summary of the method: as §2
Acinetobacter baumannii [27] = assay: Synergistic antibacterial activity against Acinetobacter baumannii assessed as fractional inhibitory concentration index incubated for 20 to 24 hrs in presence of rifampicin by checkerboard broth microdilution assay; assay type: functional; settings: time 20-24 hrs; summary of the method: as §4
Escherichia coli [28] = assay: Synergistic antibacterial activity against Escherichia coli K12 assessed as fractional inhibitory concentration index incubated for 20 to 24 hrs in presence of rifampicin by checkerboard broth microdilution assay; assay type: functional; settings: time 20-24 hrs; summary of the method: as §4
Acinetobacter baumannii [29] = assay: Synergistic antibacterial activity against Acinetobacter baumannii assessed as potentiation of rifampicin-induced antibacterial activity by measuring fold increase in rifampicin MIC incubated for 20 to 24 hrs by checkerboard broth microdilution assay relative to rifampicin alone; assay type: functional; settings: time 20-24 hrs; summary of the method: as §4
Staphylococcus aureus [30] = assay: Antibacterial activity against methicillin-resistant Staphylococcus aureus LAC incubated for 20 to 24 hrs by broth microdilution method; assay type: functional; settings: time 20-24 hrs; summary of the method: as §5
Cell membrane [31] = assay: Induction of inner membrane permeability in methicillin-resistant Staphylococcus aureus JE2 assessed as shift in bacterial zeta potential at 80 ug/ml measured after 1 hr; assay type: subcellular; settings: dose 80.0 µg/ml
Summary of the method: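 Mid-log MRSA JE2 from MHB (OD ~0.8) washed and resuspended in PBS at 5×10^7 CFU/mL, exposed to peptide at 10 × MIC for 1 h, then zeta potential measured at 25 °C; untreated cells as negative control, daptomycin and polymyxin B as reference drugs.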

For `CCCCCCCCCCCCCCCCN[C@@H](CCCCN)C(=O)N[C@@H](Cc1c[nH]cn1)C(=O)N[C@@H](CCCCN)C(=O)N[C@@H](Cc1c[nH]cn1)C(=O)N[C@@H](CCCCN)C(=O)O` (H-[X1]HKHK-OH), the viability at 24 h [1] was 100%, the Activity (Cell membrane [2]) was “Dose-Dependent Effect” and the Activity (Cell membrane [3]) was “Active”. The MIC (Escherichia coli [4]) was 32 µg/mL (≈ 35.5 µM), the Ratio (Escherichia coli [5]) was > 1 and the “fold change (FC)” value (Staphylococcus aureus [6]) was 8. The Activity (Cell membrane [7]) was “Active”, the “fractional inhibitory concentration index (FICI)” value (Acinetobacter baumannii [8]) was 1 and the MIC (Escherichia coli [9]) was 4 µg/mL. The MIC (Acinetobacter baumannii [10]) was 64 µg/mL (≈ 71 µM), the “fractional inhibitory concentration index (FICI)” value (Escherichia coli [11]) was 0.15 and the Activity (HEK293) was “Non-Toxic”. The “fold change (FC)” value (Escherichia coli [12]) was 32, the Retention_time [13] was 13.4 min and the MIC (Staphylococcus aureus [14]) was 64 µg/mL (≈ 71 µM). For the same compound, the MIC (Escherichia coli [15]) was 4 µg/mL, the Activity [16] was “Active” and the MIC (Staphylococcus aureus [17]) was 32 µg/mL (≈ 35.5 µM). For the same compound, the Activity [18] was 15.8 mV, the Activity (Cell membrane [19]) was “Active” and the “fold change (FC)” value (Staphylococcus aureus [20]) was 8. The Ratio (Staphylococcus aureus [21]) was > 1 and the hemolysis at 1 h, 8 ug/ml [22] was 28.2%.

In the case of `CCCCCCCCCCCCCCCCN[C@@H](C)C(=O)N[C@@H](C)C(=O)N[C@@H](C)C(=O)N[C@@H](CCCCN)C(=O)N[C@@H](CCCNC(=N)N)C(=O)N[C@@H](CCCCN)C(=O)N[C@@H](CCCNC(=N)N)C(=O)O` (H-[X2]AAKRKR-OH), the viability at 24 h [1] is reported as 100%, the Activity (Cell membrane [23]) is reported as “Active” and the “fold change (FC)” value (Escherichia coli [24]) is reported as 8. For the same compound, the “fold change (FC)” value (Staphylococcus aureus [25]) was 2, the Activity (Cell membrane [26]) was “Active” and the “fractional inhibitory concentration index (FICI)” value (Acinetobacter baumannii [27]) was 0.75. The MIC (Escherichia coli [4]) was 8 µg/mL (≈ 7.81 µM), the Activity (Cell membrane [7]) was “inactive” and the MIC (Acinetobacter baumannii [10]) was 4 µg/mL (≈ 3.9 µM). For the same compound, the Activity (HEK293) was “Non-Toxic”, the Retention_time [13] was 14.3 min and the MIC (Staphylococcus aureus [14]) was 8 µg/mL (≈ 7.81 µM). The Activity [16] was “Active”, the MIC (Staphylococcus aureus [17]) was 8 µg/mL (≈ 7.81 µM) and the “fractional inhibitory concentration index (FICI)” value (Escherichia coli [28]) was 0.62. The Activity [18] was 10.8 mV, the “fold change (FC)” value (Acinetobacter baumannii [29]) was 2 and the MIC (Staphylococcus aureus [30]) was 8 µg/mL (≈ 7.81 µM). The Activity (Cell membrane [31]) was “Active” and the hemolysis at 1 h, 8 ug/ml [22] was 33.3%.
